Measured values reported in ChEMBL document CHEMBL5029150, “Controlling Intramolecular Interactions in the Design of Selective, High-Affinity Ligands for the CREBBP Bromodomain” (J Med Chem, 2021).
Activity calls are given as the source filed them.

Key:
Conditions in all cases: dose microM <=1
[1] = target: T1, ATPase family AAA domain-containing protein 2B (Homo sapiens) (UniProt Q9ULI0); test: Binding affinity to human ATAD2B assessed as dissociation constant up to 1 uM by BROMOscan assay
T1 sequence (whole entry): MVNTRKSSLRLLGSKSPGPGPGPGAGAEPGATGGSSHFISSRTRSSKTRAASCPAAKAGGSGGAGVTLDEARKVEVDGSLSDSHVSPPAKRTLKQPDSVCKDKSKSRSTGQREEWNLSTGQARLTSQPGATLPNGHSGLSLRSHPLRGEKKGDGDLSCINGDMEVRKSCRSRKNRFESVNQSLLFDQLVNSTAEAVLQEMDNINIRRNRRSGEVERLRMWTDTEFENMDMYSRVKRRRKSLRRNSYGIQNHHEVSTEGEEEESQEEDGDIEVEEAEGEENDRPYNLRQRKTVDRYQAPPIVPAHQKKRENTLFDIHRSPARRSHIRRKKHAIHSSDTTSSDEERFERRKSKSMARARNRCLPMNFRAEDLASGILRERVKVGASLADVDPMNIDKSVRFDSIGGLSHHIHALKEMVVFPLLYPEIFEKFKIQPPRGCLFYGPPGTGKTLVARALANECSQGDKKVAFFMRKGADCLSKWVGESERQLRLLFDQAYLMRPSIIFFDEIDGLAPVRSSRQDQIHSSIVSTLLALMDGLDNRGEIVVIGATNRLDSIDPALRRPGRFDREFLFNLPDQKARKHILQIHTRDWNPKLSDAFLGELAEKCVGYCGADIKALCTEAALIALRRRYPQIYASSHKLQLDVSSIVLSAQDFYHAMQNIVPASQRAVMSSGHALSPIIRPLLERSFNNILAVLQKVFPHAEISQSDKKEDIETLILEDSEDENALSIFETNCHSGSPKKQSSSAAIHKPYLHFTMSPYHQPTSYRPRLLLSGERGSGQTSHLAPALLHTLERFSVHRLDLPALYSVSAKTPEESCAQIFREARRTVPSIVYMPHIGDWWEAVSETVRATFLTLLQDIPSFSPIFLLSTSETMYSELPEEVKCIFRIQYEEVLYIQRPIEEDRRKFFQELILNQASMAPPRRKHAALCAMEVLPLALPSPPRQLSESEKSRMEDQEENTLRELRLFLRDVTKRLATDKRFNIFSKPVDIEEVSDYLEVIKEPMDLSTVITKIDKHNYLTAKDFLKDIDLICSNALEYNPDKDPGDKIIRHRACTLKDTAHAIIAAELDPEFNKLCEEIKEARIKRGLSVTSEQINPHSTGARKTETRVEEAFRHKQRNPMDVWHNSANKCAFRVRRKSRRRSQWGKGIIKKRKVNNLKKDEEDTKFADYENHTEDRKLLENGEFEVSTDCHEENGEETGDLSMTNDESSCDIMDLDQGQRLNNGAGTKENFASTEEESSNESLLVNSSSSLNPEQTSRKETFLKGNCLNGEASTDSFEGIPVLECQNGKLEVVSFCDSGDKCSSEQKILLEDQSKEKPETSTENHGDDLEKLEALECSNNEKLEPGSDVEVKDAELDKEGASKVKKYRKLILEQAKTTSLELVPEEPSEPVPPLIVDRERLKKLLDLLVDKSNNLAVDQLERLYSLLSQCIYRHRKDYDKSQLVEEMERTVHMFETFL
Procedure, shortened: (§1)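 BROMOscan competition binding panel of 12 phylogenetically diverse bromodomains, including the CREBBP and EP300 bromodomains.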

[2] = target: T2, Bromodomain-containing protein 7 (Homo sapiens) (UniProt Q9NPI1); test: Binding affinity to human BRD7 assessed as dissociation constant up to 1 uM by BROMOscan assay; procedure, shortened: as §1
T2 sequence (whole entry): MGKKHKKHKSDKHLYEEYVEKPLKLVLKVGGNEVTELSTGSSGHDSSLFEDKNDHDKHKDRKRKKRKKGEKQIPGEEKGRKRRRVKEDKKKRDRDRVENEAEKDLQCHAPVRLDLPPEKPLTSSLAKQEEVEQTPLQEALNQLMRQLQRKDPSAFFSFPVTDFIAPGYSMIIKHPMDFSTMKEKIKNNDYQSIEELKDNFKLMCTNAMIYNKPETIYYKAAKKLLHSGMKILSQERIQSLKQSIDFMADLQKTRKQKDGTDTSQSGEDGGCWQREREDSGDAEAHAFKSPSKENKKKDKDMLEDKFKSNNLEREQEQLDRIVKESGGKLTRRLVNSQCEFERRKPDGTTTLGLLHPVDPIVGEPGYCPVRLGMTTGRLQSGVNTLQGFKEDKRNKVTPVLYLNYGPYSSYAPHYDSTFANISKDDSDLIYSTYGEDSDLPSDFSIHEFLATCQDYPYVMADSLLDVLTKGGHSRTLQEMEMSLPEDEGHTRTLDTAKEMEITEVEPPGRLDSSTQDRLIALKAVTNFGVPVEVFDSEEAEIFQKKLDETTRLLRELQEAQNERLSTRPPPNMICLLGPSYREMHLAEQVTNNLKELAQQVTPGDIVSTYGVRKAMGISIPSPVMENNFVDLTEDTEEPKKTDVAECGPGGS

[3] = target: Transcription initiation factor TFIID subunit 1 (Homo sapiens) (UniProt P21675); test: Binding affinity to human TAF1 bromo domain 2 assessed as dissociation constant up to 1 uM by BROMOscan assay; procedure, shortened: as §1
[4] = target: T3, Bromodomain-containing protein 9 (Homo sapiens) (UniProt Q9H8M2); test: Binding affinity to human BRD9 assessed as dissociation constant up to 1 uM by BROMOscan assay; procedure, shortened: as §1
T3 sequence (whole entry): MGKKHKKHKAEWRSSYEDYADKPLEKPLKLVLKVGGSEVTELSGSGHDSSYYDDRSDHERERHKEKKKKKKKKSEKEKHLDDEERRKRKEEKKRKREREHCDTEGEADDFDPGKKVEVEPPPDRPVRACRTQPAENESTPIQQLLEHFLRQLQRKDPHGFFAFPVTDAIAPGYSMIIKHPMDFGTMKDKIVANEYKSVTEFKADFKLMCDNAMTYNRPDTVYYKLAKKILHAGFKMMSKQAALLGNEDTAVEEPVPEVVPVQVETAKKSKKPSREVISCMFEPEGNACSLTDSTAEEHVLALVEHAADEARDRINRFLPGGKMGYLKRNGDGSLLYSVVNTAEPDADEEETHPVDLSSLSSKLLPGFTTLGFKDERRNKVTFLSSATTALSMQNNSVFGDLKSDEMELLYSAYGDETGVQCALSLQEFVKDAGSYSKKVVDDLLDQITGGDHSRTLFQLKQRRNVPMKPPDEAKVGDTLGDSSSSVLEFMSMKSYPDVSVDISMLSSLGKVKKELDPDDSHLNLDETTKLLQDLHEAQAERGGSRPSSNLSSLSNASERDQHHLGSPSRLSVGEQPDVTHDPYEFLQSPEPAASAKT

Measured: Activity

Sequence of Transcription initiation factor TFIID subunit 1 (Homo sapiens) (P21675 whole entry, the tested form may be a part): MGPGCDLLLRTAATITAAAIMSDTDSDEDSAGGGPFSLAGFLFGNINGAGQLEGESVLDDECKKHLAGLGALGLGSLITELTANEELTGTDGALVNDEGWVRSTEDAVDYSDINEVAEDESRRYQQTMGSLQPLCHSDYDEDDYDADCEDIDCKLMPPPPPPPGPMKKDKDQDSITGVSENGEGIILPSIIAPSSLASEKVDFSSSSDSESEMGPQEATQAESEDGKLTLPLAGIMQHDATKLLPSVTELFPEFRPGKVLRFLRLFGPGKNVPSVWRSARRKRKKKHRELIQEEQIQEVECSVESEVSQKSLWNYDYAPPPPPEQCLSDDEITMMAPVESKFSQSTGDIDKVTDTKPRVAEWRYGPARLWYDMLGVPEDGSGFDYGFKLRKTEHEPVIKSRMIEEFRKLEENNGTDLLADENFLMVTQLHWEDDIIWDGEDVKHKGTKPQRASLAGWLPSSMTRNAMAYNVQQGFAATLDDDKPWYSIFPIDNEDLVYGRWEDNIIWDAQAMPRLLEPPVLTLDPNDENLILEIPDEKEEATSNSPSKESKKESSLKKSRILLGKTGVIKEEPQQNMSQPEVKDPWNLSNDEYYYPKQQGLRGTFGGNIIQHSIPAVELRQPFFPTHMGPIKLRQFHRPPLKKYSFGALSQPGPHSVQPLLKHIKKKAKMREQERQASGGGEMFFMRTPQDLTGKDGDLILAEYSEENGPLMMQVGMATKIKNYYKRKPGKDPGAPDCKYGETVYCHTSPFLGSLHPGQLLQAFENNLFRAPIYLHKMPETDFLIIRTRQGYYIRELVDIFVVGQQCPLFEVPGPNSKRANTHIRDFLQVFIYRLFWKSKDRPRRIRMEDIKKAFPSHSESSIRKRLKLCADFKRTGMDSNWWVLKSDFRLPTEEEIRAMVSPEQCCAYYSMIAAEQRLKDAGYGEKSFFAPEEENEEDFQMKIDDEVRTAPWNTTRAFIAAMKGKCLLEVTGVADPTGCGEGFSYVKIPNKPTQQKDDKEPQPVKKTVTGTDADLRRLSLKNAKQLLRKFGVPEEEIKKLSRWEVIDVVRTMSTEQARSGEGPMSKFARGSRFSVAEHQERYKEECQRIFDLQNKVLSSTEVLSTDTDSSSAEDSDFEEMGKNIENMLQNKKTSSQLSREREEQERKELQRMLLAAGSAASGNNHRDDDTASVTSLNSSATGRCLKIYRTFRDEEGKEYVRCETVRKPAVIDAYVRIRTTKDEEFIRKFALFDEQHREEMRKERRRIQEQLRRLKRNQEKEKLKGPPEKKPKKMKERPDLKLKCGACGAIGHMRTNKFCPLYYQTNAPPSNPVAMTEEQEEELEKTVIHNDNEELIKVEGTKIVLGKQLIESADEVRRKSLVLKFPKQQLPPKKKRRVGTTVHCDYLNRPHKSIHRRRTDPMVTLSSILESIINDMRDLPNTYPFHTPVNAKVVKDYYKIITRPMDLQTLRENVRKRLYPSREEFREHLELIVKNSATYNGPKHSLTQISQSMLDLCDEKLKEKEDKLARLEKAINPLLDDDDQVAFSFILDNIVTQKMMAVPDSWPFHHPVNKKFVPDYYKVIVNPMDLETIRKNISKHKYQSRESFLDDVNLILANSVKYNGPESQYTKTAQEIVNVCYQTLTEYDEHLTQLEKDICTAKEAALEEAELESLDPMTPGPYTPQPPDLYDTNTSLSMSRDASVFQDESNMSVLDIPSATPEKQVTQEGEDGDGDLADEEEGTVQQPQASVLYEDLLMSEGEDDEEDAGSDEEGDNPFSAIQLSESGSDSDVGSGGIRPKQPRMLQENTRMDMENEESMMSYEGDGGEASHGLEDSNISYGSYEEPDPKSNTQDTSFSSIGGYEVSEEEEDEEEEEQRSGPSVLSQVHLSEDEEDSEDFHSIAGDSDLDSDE

COc1ccc2c(c1)N(CCC/C=C/c1cccc3c1N[C@@H](C)CC(=O)N3)CCC2
inactive: all assays above

COc1ccc2c(c1)N(CCC/C=C/c1cccc3c1N[C@H](C)CC(=O)N3)CCC2
inactive: all assays above
